Test system: MS2 coat protein
Experiment: apparent Kd, MS2 coat protein; higher = weaker binding; RNA-MaP array; FMN 200 µM where present
Procedure, shortened: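 Green signal was scaled to red-channel RNA signal and control-cluster median Fmax, and the apparent Kd was taken as the median of filtered per-cluster binding-curve fits. The binding series used SNAP-549-labelled MS2 coat protein from 0.7 or 1.5 nM, doubling to 3 µM, on designs transcribed by stalled E. coli RNA polymerase on Illumina sequencing-chip clusters. Each series ran without and then with constant ligand in 100 mM Tris-HCl pH 7.5, 80 mM KCl, 4 mM MgCl2, BSA, DTT, yeast tRNA and Tween-20.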

[1] = designed as: OFF switch for flavin mononucleotide, no ligand
[2] = ligand present: flavin mononucleotide, designed as: OFF switch for flavin mononucleotide
[3] = designed as: ON switch for flavin mononucleotide, no ligand
[4] = ligand present: flavin mononucleotide, designed as: ON switch for flavin mononucleotide

## GCCCGCGCUAAGGAUAUCAGGGUUAAAAUAGUAUGAGAAGGUAGCACAUGAGGAUCACCCAUGUGUCCCUUAUG
[1]
  apparent Kd: 16.5 nM
[2]
  apparent Kd: 17.3 nM

## CUCAAACAUGAGGAUCACCCAUGUGUUGUCAUGGGAGGAUAUCUAAGUUCAUUGUAUUCGGGAGAAGGCCUAUGUC
[3]
  apparent Kd: 503 nM
[4]
  apparent Kd: 46.5 nM

## UUUUAGUAAGGAUAUGCGUAGAUCUACGAAAGUAGAUCUACGCAGAAGGUACAUGAGGAUCACCCAUGUAGAUU
[1]
  apparent Kd: 21.5 nM
[2]
  apparent Kd: 26.7 nM

## GAAUAAUUGAUCCAAUUUUACAACAUGAGGAUCACCCAUGUGCAGGAUAUCGUGUGUGUUAUAUACGAGAAGGGCAAGAACUGU
[1]
  apparent Kd: 381 nM
[2]
  apparent Kd: 448 nM

## GUUUGAUUGUAGAAGGUACUUAAUACUCAUGUUACAUGAGGAUCACCCAUGUUUCUACAUUAUUGUAAGGAUAUACAUAACUCA
[3]
  apparent Kd: 259 nM
[4]
  apparent Kd: 48.6 nM

## CCUCCCUGAGGAUAUCCACCCUCAUACAUGAGGAUCACCCAUGUUCAUCCCUGGGUACCCGGAGAAGGCAGAUUUC
[1]
  apparent Kd: 154 nM
[2]
  apparent Kd: 165 nM

## GUCAUCAAUGAAGGAUAUCUAUGUCCAACAUGAGGAUCACCCAUGUUGAGGAUUACCUAUGUGUAGGAGAAGGUCAAUAUAACU
[3]
  apparent Kd: 8.01 nM
[4]
  apparent Kd: 6.91 nM

## GUCAGCUCGUGAGGAUAUACAACACUGCUUCGGCAGUGUAUUAAGAUCACAUGAGGAUCACCCAUGUAGAAGGCGCGAGCUGAU
[1]
  apparent Kd: 13.3 nM
[2]
  apparent Kd: 243 nM

## CGUACACAUGAGGAUCACCCAUGUCAGAUUUGGUCAGGAUAUGGGCGGCAUCCGCUAUAGCCAGAAGGGACUGUUG
[3]
  apparent Kd: 173 nM
[4]
  apparent Kd: 204 nM

## CAGCUGAAAGUCAGGAUAUCUAGAGCUGCGGCUCUAGAGAAGGGACAUGAGGAUCACCCAUGUGAUCACAGCUG
[1]
  apparent Kd: 1440 nM
[2]
  apparent Kd: 150 nM

## GAACUGAAGCAUGGCUUUAGUCGUACAUGAGGAUCACCCAUGUAGGAUAUGGUAGGCAUAGCUUACUAGAAGGAUAGAGUGAUC
[1]
  apparent Kd: 187 nM
[2]
  apparent Kd: 63.4 nM

## AUUGUUAAGUUAGGAUAUAGUAAAAUGAUUUAGUUAGAAGGAGCUCACAUGAGGAUCACCCAUGUAAGAGGAUCACCCAUGUAU
[1]
  apparent Kd: 24.9 nM
[2]
  apparent Kd: 18.3 nM

## GGAUAGGACAGAGGAUAUAAGUGCUAGAGAUACUAGCAAAAUUUCCUCACAUGAGGAUCACCCAUGUAGAAGGCUGUCCUAUCG
[1]
  apparent Kd: 5.71 nM
[2]
  apparent Kd: 11.3 nM

## AAGCCCUGAGGAUAUCCCAACUCGCACAUGAGGAUCACCCAUGUCCUCCUCUGGGCUUCGGGAGAAGGCAGGUCUC
[1]
  apparent Kd: 43.1 nM
[2]
  apparent Kd: 114 nM

## GUCAGCUCGUGAGGAUAUACAACACUGCUACGGCAGUGUAUUAAGAUCACAUGAGGAUCACCCAUGUAGAAGGCACGAGCUGAU
[1]
  apparent Kd: 14 nM
[2]
  apparent Kd: 242 nM

## AGAGACCUCACAGGAUAUGCUGGACUUUGUCCAGCAGAAGGGUGAAAACAUGAGGAUCACCCAUGUAUGGUCUCCAAAUUUAAC
[3]
  apparent Kd: 187 nM
[4]
  apparent Kd: 12.7 nM

## GUCAGCUCGUGAGGAUAUACAUCACUGCUUCGGCAGUGUAUUAAGACAACAUGAGGAUCACCCAUGUAGAAGGCACGAGCUGAU
[1]
  apparent Kd: 16.9 nM
[2]
  apparent Kd: 20.4 nM

## AUUUUAUAACAAGGAUAUACUAAACAUGAGGAUCACCCAUGUAAUAUUAUGAGUGAGAGAGAGAAGUAGAAGGUGUAUUAUUUU
[1]
  apparent Kd: 102 nM
[2]
  apparent Kd: 128 nM

## ACAGCGUGAGGAUAUACAUGAGGAUCACCCAUGUGUGGCAGGUUAUCCUGUCAUAAGUGUAGAAGGCACGCUGU
[1]
  apparent Kd: 44.4 nM
[2]
  apparent Kd: 93.9 nM

## UAUAAGUCUCAUGUAACAUGAGGAUCACCCAUGUCAUAUUGUAGAAGGAUGAUAUUAUGUAUAUCAUAGGAUAUACUAUAAGAU
[1]
  apparent Kd: 21.2 nM
[2]
  apparent Kd: 23.3 nM

## GCAUAUCAGGGAGGAUAUGACAUGAGGAUCACCCAUGUAAUUAUGGCUCUGUCAGAAGGCCCAUCAUCACUAUAGUGACGAGAA
[1]
  apparent Kd: 479 nM
[2]
  apparent Kd: 63.2 nM

## AUUUUCCUGGCAGGAUAUCUUACACAUGAGGAUCACCCAUGUACAAAAGUGGGAGAAGGGUCGUGGAGGUGUAUAGUCGAAUAG
[3]
  apparent Kd: 79.2 nM
[4]
  apparent Kd: 36.1 nM

## UUCAGACAUGAGGAUCACCCAUGUGAGGAUAUGAUGCAGCAGUGGUCUACGCUGUGCAUCAGAAGGCACAUGUG
[1]
  apparent Kd: 140 nM
[2]
  apparent Kd: 32.7 nM

## GCUGUCGUAUGAGGAUAUGGUCAGCUUUGCUGACCAGAAGGCAUGUCAAUAGACAUGAGGAUCACCCAUGUAGUAAAGACAGCA
[3]
  apparent Kd: 402 nM
[4]
  apparent Kd: 39 nM

## GCAUCACAUGAGGAUCACCCAUGUCUUCGGAGCGGAGGAUAUGGUCACUGUAAACAGUGGCCAGAAGGCUGGAUGC
[4]
  apparent Kd: 25.5 nM

## UUGUUGUAUGUAGGAUAUGCGUGUUAUUAUUAUGCAGAAGGACAUGAGGAUCACCCAUGUGUAUUAUUAUUAUAUAUUAUAUAU
[1]
  apparent Kd: 21.5 nM
[2]
  apparent Kd: 19.6 nM

## GUGCCUUAUGAGAAGGCGAUCAUGAAACAUGAUCGAGGAUAUCAUGUAAACAUGAGGAUCACCCAUGUAUGGGUAUUAUGGUAC
[3]
  apparent Kd: 547 nM
[4]
  apparent Kd: 55.5 nM

## AUCCGGCGUGUAGGAUAUGGAAAAGAUUAGGAACCAGAAGGACAUGAGGAUCACCCAUGUACAUGUAAACAGUCAUCACCGGAA
[1]
  apparent Kd: 11.4 nM
[2]
  apparent Kd: 28.6 nM

## ACAUGAGGAUCACCCAUGUAUACAUAGGAUAUUGGUGAUCAGGCAUGUUUUACAGGAUAUGUCUGCGAGAAGGAUGCAAGUUGU
[3]
  apparent Kd: 633 nM
[4]
  apparent Kd: 346 nM

## AGGAGGUUAGGAUAUGCUGCUCGUCACUUGCGUGAUGAGUAGCAGAAGGGACAUGAGGAUCACCCAUGUAAAGA
[1]
  apparent Kd: 43.1 nM
[2]
  apparent Kd: 27.7 nM

## GGGCUCCCGCAGAAGGUGACAAAGUGUUCAUGUCAAGGAUAUGUGGUUCACAUGAGGAUCACCCAUGUAGGGCCCGUUAGGAAC
[3]
  apparent Kd: 97.3 nM
[4]
  apparent Kd: 23.9 nM

## GAAUAAUUGAUCCUUUUUUAUUACAUGAGGAUCACCCAUGUGCAGGAUAUCGAGAGUUUUAGAUUCGAGAAGGGCAAGAACUGU
[1]
  apparent Kd: 905 nM
[2]
  apparent Kd: 629 nM

## GGGUAGUGAGGAUAUCGUUGUUAGGAGGAGUAGGUAGGAGGCGAGAAGGCACAUGAGGAUCACCCAUGUAUGAG
[1]
  apparent Kd: 29.2 nM
[2]
  apparent Kd: 30.4 nM

## AGUACUCAAAGAGUACGCGUAAGCACAUGAGGAUCACCCAUGUAGGAUAUGCUACUCAAAGAGUAGUAGAAGGACAUAUACCUC
[1]
  apparent Kd: 5.2 nM
[2]
  apparent Kd: 6.34 nM

## UUUUUUAUGUAAGGAUAUCGAUUAUAUACACAUCCUACAUGAGGAUCACCCAUGUUUUAAUUUAUCGAGAAGGUACAUUGUCUG
[3]
  apparent Kd: 34.1 nM
[4]
  apparent Kd: 36.5 nM

## AAAUCUGCUGAGGAUAUGAUGACUGAGAGGUCAUCAGAAGGCGGUACAUGAGGAUCACCCAUGUCUAUGGGCAA
[1]
  apparent Kd: 310 nM
[2]
  apparent Kd: 659 nM

From the EternaBench riboswitch data
